In ChEMBL document CHEMBL1123361, “Syntheses and beta-adrenergic agonist and antiaggregatory properties of N-substituted trimetoquinol analogues” (J Med Chem, 1986):

Tests used:
Homo sapiens [1] = species: Homo sapiens; test: Compound was evaluated for the inhibition of U-46,619-induced human platelet aggregation (Antiaggregatory activity); assay type: functional
Procedure, shortened: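 Washed human platelets (ACD blood from aspirin-free donors, apyrase-washed, resuspended in calcium-containing modified Tyrode's pH 7.4, 3×10^8/mL) preincubated with vehicle or drug 3 min at 37 °C, then challenged with the minimum U46619 dose (0.8-2.0 μM) giving maximal irreversible aggregation; turbidometric readout ≥2 min; IC50 from % inhibition vs log concentration plots; mean ± SEM, 3-4 donors.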

[2] = biological target: Beta-2 adrenergic receptor (Cavia porcellus) (UniProt Q8K4Z4)
Homo sapiens [3] = species: Homo sapiens; test: Compound was evaluated for the secretion of [14C]- Serotonin (Antisecretory activity); assay type: functional
Procedure, shortened: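 [14C]serotonin release measured in the same U46619-challenged washed human platelet samples as aggregation: supernatant radioactivity after 10000g 30 s spin, scintillation counting, relative to total after lysis; net U46619-evoked release as % of total; IC50 from % inhibition of maximal release vs log concentration; mean ± SEM, ≥3 preparations.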

[4] = biological target: Beta-1 adrenergic receptor (Cavia porcellus) (UniProt B0FL73)
Beta-1 adrenergic receptor (Cavia porcellus), sequence (B0FL73 1-467): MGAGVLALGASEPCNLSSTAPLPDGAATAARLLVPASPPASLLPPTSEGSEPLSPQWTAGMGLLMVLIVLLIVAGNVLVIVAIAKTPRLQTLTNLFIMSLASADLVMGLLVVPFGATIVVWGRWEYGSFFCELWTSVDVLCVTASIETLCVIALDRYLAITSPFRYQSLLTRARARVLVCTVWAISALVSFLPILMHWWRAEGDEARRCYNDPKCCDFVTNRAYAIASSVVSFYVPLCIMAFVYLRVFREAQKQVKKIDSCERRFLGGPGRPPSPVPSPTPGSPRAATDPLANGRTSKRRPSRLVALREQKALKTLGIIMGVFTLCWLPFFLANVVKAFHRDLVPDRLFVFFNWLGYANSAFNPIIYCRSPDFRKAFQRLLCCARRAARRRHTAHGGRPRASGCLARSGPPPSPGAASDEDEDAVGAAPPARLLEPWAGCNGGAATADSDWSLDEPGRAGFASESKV

Beta-2 adrenergic receptor (Cavia porcellus), sequence (Q8K4Z4 whole entry, looked up): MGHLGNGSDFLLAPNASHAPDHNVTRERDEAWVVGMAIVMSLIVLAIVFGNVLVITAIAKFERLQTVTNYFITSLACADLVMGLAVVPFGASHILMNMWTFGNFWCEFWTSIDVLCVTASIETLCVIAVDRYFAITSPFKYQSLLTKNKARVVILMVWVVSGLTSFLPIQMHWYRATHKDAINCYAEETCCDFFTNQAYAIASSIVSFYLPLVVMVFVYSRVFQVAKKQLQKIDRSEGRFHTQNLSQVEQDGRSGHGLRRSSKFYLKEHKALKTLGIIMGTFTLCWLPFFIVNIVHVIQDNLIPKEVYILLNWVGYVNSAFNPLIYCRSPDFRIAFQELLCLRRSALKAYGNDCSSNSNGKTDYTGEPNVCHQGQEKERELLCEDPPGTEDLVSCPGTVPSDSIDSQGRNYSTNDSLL

Row | SMILES | IC50 (Homo sapiens [1]) | pD2 [2] | IC50 (Homo sapiens [3]) | pD2 [4]
1 | COc1cc(C[C@H]2NCCc3cc(O)c(O)cc32)cc(OC)c1OC | 0.71 µM | 5.63 | 0.55 µM | 5.58
2 | COc1cc(CC2c3cc(O)c(O)cc3CCN2Cc2ccccc2)cc(OC)c1OC (stereo not drawn) | 21.2 µM | 5.34 | 96.5 µM | 4.34
3 | COc1cc(CC2c3cc(O)c(O)cc3CCN2CCCl)cc(OC)c1OC (stereo not drawn) | 86.6 µM | 5.34 | 162 µM | 4.88
4 | COc1cc(CC2c3cc(O)c(O)cc3CCN2C)cc(OC)c1OC (stereo not drawn) | – | 6.05 | – | 5.89
5 | COc1cc(CC2c3cc(O)c(O)cc3CCN2CCO)cc(OC)c1OC (stereo not drawn) | 71.6 µM | 5.73 | 116 µM | 5.35
6 | COc1cc(CC2NCCc3cc(O)c(O)cc32)cc(OC)c1OC (stereo not drawn) | – | 6.96 | – | 7.1
7 | COc1cc(CC2c3cc4c(cc3CCN2CCCl)OS(=O)O4)cc(OC)c1OC (stereo not drawn) | 64.2 µM | 5.58 | 166 µM | 5.24
8 | COc1cc(C[C@@H]2NCCc3cc(O)c(O)cc32)cc(OC)c1OC | 19.3 µM | 7.23 | 24.5 µM | 7.26
